An excerpt weighted towards active compounds, which were near 2.7% of everything screened.
SIAE primary – human SIAE inhibition, primary screen | Q9HAT2 | SIAE FP-Rh probe binding, fluorescence polarization | inhibition, % at 9.66 µM | 370,000 compounds, 0.69% hits;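 active = inhibition above a cutoff: mean of compounds within the control limits plus 3 SD of those, cut at about 17% in these data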
mABHD4 FP – inhibits mouse alpha/beta hydrolase domain 4 | Q8VD66 | purified mABHD4, FP-Rh probe fluorescence polarization | inhibition, % at 8.92 µM | 370,000 compounds, 0.54% hits;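 active = inhibition exceeding the mean over every tested compound plus 3 SD, cut at about 30% in these data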
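assay system = mABHD4 protein | compound dosing = single nominal dose of 8.92 µM, 0.89% DMSO final | read-out basis = percent inhibition of probe binding, normalized to plate controls | schedule = Enzyme–compound pre-incubation 45 min, then probe 60 min, both 25 °C | detection = fluorescence polarization, excitation 525 nm, emission 598 nm, BODIPY TMR filters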
TCR-CD3 inh – human TCR-CD3 binding inhibition; 360,000 compounds, 0.37% hits; AID 651800; TAMRA-labeled TCR probe fluorescence, biochemical; inhibition, % at 9.4 µM; in the data active = inhibition above about 19%;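 note: recombinant mutant TCR 2C K166C tagged with TAMRA read by polarization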
HTRA1 inhibitor – HTRA1 (human) protease inhibition | 340,000 compounds, 0.5% hits | Q92743 | recombinant HTRA1, FP-rhodamine activity-based probe, fluorescence polarization | inhibition, % at 5.96 µM; in the data active = inhibition above about 36%
Target sequence (Q92743 whole entry, looked up): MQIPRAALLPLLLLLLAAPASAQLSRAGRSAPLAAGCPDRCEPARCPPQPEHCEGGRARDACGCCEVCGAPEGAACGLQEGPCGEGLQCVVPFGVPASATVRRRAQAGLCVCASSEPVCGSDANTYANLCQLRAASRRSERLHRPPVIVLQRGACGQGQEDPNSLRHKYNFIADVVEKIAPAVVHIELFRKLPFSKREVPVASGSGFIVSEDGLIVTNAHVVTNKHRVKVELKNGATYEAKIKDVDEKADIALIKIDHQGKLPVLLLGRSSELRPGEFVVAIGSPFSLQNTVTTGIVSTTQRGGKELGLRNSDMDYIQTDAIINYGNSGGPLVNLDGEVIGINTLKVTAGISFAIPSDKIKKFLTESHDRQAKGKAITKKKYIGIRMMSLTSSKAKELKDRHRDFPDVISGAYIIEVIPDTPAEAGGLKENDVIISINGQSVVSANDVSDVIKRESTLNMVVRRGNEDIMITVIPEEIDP
PRMT1 inh – PRMT1 (human) inhibition, primary screen. Q99873. recombinant PRMT1, activity-based probe fluorescence polarization. inhibition, % at 2.79 µM. 370,000 compounds, 1.3% hits. AID 652257;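 active = inhibition above about 21% made by adding two undisclosed values, limit read from the data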
PRMT1 inh conf – PRMT1 (human) inhibition, FP confirmation; shares compounds with PRMT1 inh; AID 687036; 3,300 compounds, 42% hits; inhibition, % at 2.79 µM; recombinant His-PRMT1, activity-based probe fluorescence polarization;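 active = mean inhibition across replicates above the hit cutoff derived for the earlier primary screen, cut at about 22% in these data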
Hits are given with their value; . = inactive; / = not tested or not shown.

SMILES | SIAE primary | mABHD4 FP | TCR-CD3 inh | HTRA1 inhibitor | PRMT1 inh | PRMT1 inh conf
O=[N+]([O-])c1ccccc1-c1ccc(C(=S)N2CCCC2)o1 | . | . | . | . | 39 | .
COc1ccc(S(=O)(=O)Nc2ccc3c(c2)OCO3)cc1 | . | . | . | . | . | /
CCOC(=O)c1ccc(NC(=S)N2CCSC2c2ccc(OC)cc2)cc1 (stereo not given) | . | . | . | . | 88 | .
CC(=Nc1ccc(Br)cc1)c1sc2ccccc2c1O | . | . | . | . | 28 | .
Cc1cc(C)c(C)c(S(=O)(=O)Nc2ccccc2N2CCOCC2)c1C | . | . | . | . | . | /
CC1=C(C(=O)N(C)C)CC(CC(=O)NC(c2ccccc2)c2ccccc2)C(=O)N1CCC1=CCCCC1 (stereo not given) | . | . | . | . | . | /
COc1cc2c(cc1OC)CN(C(=O)CSc1ccccc1C)CC2 | . | . | . | . | 33 | .
Cc1c(C(c2cc(O)ccc2O)c2c(C)n(C)n(-c3ccccc3)c2=O)c(=O)n(-c2ccccc2)n1C | . | . | . | . | 33 | .
Cc1ccsc1C(=O)NNC(=O)c1ccncc1 | . | . | . | . | 31 | .
Cc1ccc(S(=O)(=O)Nc2ccc(O)c3ccccc23)c(C)c1 | . | . | . | . | . | /
CCOC(=O)c1c(-c2ccc(C)o2)csc1NC(=O)CSc1nnnn1-c1ccccc1 | . | . | . | . | 72.6 | .
CC(C)(C)OC(=O)N1CCCC(C(=O)Nc2ccc(C(=O)NCc3ccccc3)cc2)C1 (stereo not given) | . | . | . | . | . | /
O=Cc1ccc(-c2nc3ccccc3s2)o1 | . | . | . | . | . | /
O=C(NC1CCCc2ccccc21)c1cc(S(=O)(=O)N2CCOCC2)ccc1F (stereo not given) | . | . | . | . | . | /
CCOCCCNC(=O)c1cc2c(s1)-c1ccccc1SC2 | . | . | . | . | 40 | .
CCCCNC(=O)C1(C)CCC(=O)N1C1CCN(Cc2ccccc2)CC1 (stereo not given) | . | . | . | / | . | /
O=c1cc2c(c(-c3ccccc3)n1Cc1ccccc1)[C@@H](CCO)NC2 | . | . | . | . | . | /
O=Nc1ccc(Br)cn1 | . | . | . | / | . | /
Nc1c(C(=O)N2CCCC2)sc2nc(-c3ccccc3)ccc12 | . | . | . | . | 34 | .
Cc1c(Cl)cnn1CC(=O)NC1C(=O)N2C(C(=O)O)=C(CSc3nnnn3C)CSC12 (stereo not given) | . | . | . | . | 62 | 35
Cc1ccc(-c2cc(C(=O)NCc3ccco3)c3ccccc3n2)o1 | . | . | . | . | 48 | .
O=c1c2ccccc2sn1-c1ccc(Cl)cc1 | . | . | . | . | 89.7 | 86.0
O=c1c2cc(F)ccc2sn1-c1ccccc1Cl | . | . | . | . | 61.3 | 94.8
CN(c1ccccc1)c1nc(N)c(C#N)c(CC#N)c1C#N | . | . | . | . | . | /
CCN1C(=O)[C@@H]2[C@@H]3CN(S(=O)(=O)c4ccc(C)cc4)[C@@H](c4ccccc4)[C@@H]3C(=O)C[C@@H]2C1=O | . | . | . | / | . | /
SMILES | SIAE primary | mABHD4 FP | TCR-CD3 inh | HTRA1 inhibitor | PRMT1 inh | PRMT1 inh conf
O=C(NCc1ccccc1)N1CCN(Cc2nc3ccccc3c(=O)[nH]2)CC1 | . | . | / | / | . | /
COc1ccc(C(=O)Nc2cc(C(=O)c3ccccc3)c(C)oc2=O)cc1 | . | . | . | . | 57 | .
Cn1c(=O)[nH]c(=O)c2c1nc(SCC(=O)O)n2CCc1ccccc1 | . | . | . | . | 26 | .
CCCC(c1nnnn1CCOC)N(Cc1cc2cc(C)c(C)cc2[nH]c1=O)CC1CCCO1 (stereo not given) | . | . | . | . | 26 | .
Cc1cccc(N/C(N)=N/c2nc(C)c(Cc3ccccc3)c(=O)[nH]2)c1 | . | . | . | . | . | /
O=C(Nc1ccccc1)OCCN1C(=O)CCC12CCC(c1ccc(Cl)cc1)CC2 (stereo not given) | . | . | / | / | . | /
Cc1cccc(NC(=S)NNC(=O)COc2ccc(Cl)cc2Cl)c1 | . | . | . | . | . | /
COc1cccc(NC(=O)CSc2nnnn2C2CCCCC2)c1 | . | . | . | . | . | /
COc1ccc2cc3c(N)c(C(=O)N4CCCC4)sc3nc2c1 | . | . | . | / | 41 | .
